Results taken from ChEMBL document CHEMBL1126849, “Synthesis of A-ring fluorinated derivatives of (17 alpha,20E/Z)-[125I]iodovinylestradiols: effect on receptor binding and receptor-mediated target tissue uptake” (J Med Chem, 1993).

Columns and labels:
Rattus norvegicus [1] = test: Biodistribution in uterus of immature female rat after 1 hr administration of 3 micro Ci (111 kBq) in the presence of (+E2); type: ADME, organism-based; conditions: in vivo
Procedure, shortened: (§1)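 Immature female Long Evans rats (21–24 days, 45–70 g), 3–5 per group, unanesthetized in retention cages, given 3 μCi (111 kBq) 125I-labeled steroid by lateral tail vein. Vehicle: ethanol diluted with saline containing 1% Tween-80, final ethanol 9%. +E2 group co-injected 60 μg unlabeled estradiol (1 h only). Killed under ether; tissues KCl-washed, weighed, gamma-counted. Output: %ID/g (mean, SE) and uterus to blood or nontarget (muscle, spleen, lungs) ratios.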

Rattus norvegicus [2] = test: Biodistribution in fat of immature female rat after 3 hour administration of 3 micro Ci (111 kBq) in the absence of 60 microg estradiol; type: ADME, organism-based, Adipose tissue; conditions: in vivo
Procedure, shortened: (§2)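 Immature female Long Evans rats (21–24 days, 45–70 g), unanesthetized in retention cages, given 3 µCi (111 kBq) 125I-labeled steroid i.v. via lateral tail vein. Vehicle was ethanol diluted in saline containing 1% Tween-80, giving 9% ethanol final. The blocking group received 60 µg unlabeled estradiol co-injected. Rats were killed under ether by axillary bleeding, and tissues were KCl-washed and gamma-counted. Data are %ID/g, mean ± SE, n=3–5.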

Rattus norvegicus [3] = test: Biodistribution in uterus of immature female rat after 5 hour administration of 3 micro Ci (111 kBq) in the absence of 60 microg estradiol; type: ADME, organism-based; conditions: in vivo; procedure, shortened: as §1
Rattus norvegicus [4] = test: Biodistribution in uterus of immature female rat after 1 hr administration of 3 micro Ci (111 kBq) in the absence of 60 microg estradiol; type: ADME, organism-based; conditions: in vivo; procedure, shortened: as §1
Rattus norvegicus [5] = test: Biodistribution in liver of immature female rat after 12 hour administration of 3 micro Ci (111 kBq) in the absence of 60 microg estradiol; type: ADME, organism-based; conditions: in vivo; procedure, shortened: as §2
Rattus norvegicus [6] = test: Biodistribution in blood of immature female rat after 5 hour administration of 3 micro Ci (111 kBq) in the absence of 60 microg estradiol; type: ADME, organism-based; conditions: in vivo; procedure, shortened: as §2
Rattus norvegicus [7] = test: Biodistribution in kidney of immature female rat after 5 hour administration of 3 micro Ci (111 kBq) in the absence of 60 microg estradiol; type: ADME, organism-based; conditions: in vivo; procedure, shortened: as §2
Rattus norvegicus [8] = test: Biodistribution in uterus / blood of immature female rat after 12 hour administration of 3 micro Ci (111 kBq) in the absence of 60 microg estradiol; type: ADME, organism-based; conditions: in vivo
Procedure, shortened: (§3)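 Same in vivo procedure: immature female Long Evans rats (21–24 days), three to five per group, 3 μCi (111 kBq) tracer i.v. via tail vein in 9% ethanol/saline/1% Tween-80, ± 60 μg estradiol co-injected at 1 h. Uterus %ID/g (gamma counting) divided by blood, or by nontarget organ (muscle, spleen, lungs), %ID/g to give ratios.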

Rattus norvegicus [9] = test: Biodistribution in uterus of immature female rat after 3 hour administration of 3 micro Ci (111 kBq) in the absence of 60 microg estradiol; type: ADME, organism-based; conditions: in vivo; procedure, shortened: as §1
Rattus norvegicus [10] = test: Biodistribution in spleen of immature female rat after 5 hour administration of 3 micro Ci (111 kBq) in the absence of 60 microg estradiol; type: ADME, organism-based; conditions: in vivo
Procedure, shortened: (§4)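 Immature female Long Evans rats (21–24 days, 45–70 g), three to five per group, given 125I-labeled steroid (3 μCi, 111 kBq) by lateral tail vein without anesthesia. Vehicle: ethanol diluted in saline with 1% Tween-80, final ethanol 9%, 0.22 μm filtered. +E2 groups received 60 μg unlabeled estradiol co-injected. Killed under ether at set times; tissues KCl-washed, blotted, weighed, gamma counted; %ID/g, mean with SE.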

Rattus norvegicus [11] = test: Biodistribution in spleen of immature female rat after 1 hr administration of 3 micro Ci (111 kBq) in the absence of 60 microg estradiol; type: ADME, organism-based; conditions: in vivo; procedure, shortened: as §4
Rattus norvegicus [12] = test: Biodistribution in spleen of immature female rat after 1 hr administration of 3 micro Ci (111 kBq) in the presence of (+E2); type: ADME, organism-based; conditions: in vivo; procedure, shortened: as §4
Rattus norvegicus [13] = test: Biodistribution in blood of immature female rat after 3 hour administration of 3 micro Ci (111 kBq) in the absence of 60 microg estradiol; type: ADME, organism-based; conditions: in vivo; procedure, shortened: as §2
Rattus norvegicus [14] = test: Biodistribution in lungs of immature female rat after 5 hour administration of 3 micro Ci (111 kBq) in the absence of 60 microg estradiol; type: ADME, organism-based, Lung; conditions: in vivo; procedure, shortened: as §4
Rattus norvegicus [15] = test: Biodistribution in uterus / spleen, muscle, lungs of immature female rat after 1 hr administration of 3 micro Ci (111 kBq) in the absence of 60 microg estradiol; type: ADME, organism-based; conditions: in vivo; procedure, shortened: as §3
Rattus norvegicus [16] = test: Biodistribution in uterus / blood of immature female rat after 1 hr administration of 3 micro Ci (111 kBq) in the presence of (+E2); type: ADME, organism-based; conditions: in vivo; procedure, shortened: as §3
Rattus norvegicus [17] = test: Biodistribution in lungs of immature female rat after 1 hr administration of 3 micro Ci (111 kBq) in the presence of (+E2); type: ADME, organism-based, Lung; conditions: in vivo; procedure, shortened: as §2
Rattus norvegicus [18] = test: Biodistribution in blood of immature female rat after 1 hr administration of 3 micro Ci (111 kBq) in the presence of (+E2); type: ADME, organism-based; conditions: in vivo; procedure, shortened: as §2
Rattus norvegicus [19] = test: Biodistribution in fat of immature female rat after 1 hr administration of 3 micro Ci (111 kBq) in the absence of 60 microg estradiol; type: ADME, organism-based, Adipose tissue; conditions: in vivo; procedure, shortened: as §2
Rattus norvegicus [20] = test: Biodistribution in uterus / spleen, muscle, lungs of immature female rat after 12 hour administration of 3 micro Ci (111 kBq) in the absence of 60 microg estradiol; type: ADME, organism-based; conditions: in vivo; procedure, shortened: as §1
Rattus norvegicus [21] = test: Biodistribution in thyroid of immature female rat after 5 hour administration of 3 micro Ci (111 kBq) in the absence of 60 microg estradiol; type: ADME, organism-based, Thyroid gland; conditions: in vivo; procedure, shortened: as §4
Rattus norvegicus [22] = test: Biodistribution in uterus / blood of immature female rat after 1 hr administration of 3 micro Ci (111 kBq) in the absence of 60 microg estradiol; type: ADME, organism-based; conditions: in vivo; procedure, shortened: as §3
Rattus norvegicus [23] = test: Biodistribution in uterus / blood of immature female rat after 3 hour administration of 3 micro Ci (111 kBq) in the absence of 60 microg estradiol; type: ADME, organism-based; conditions: in vivo; procedure, shortened: as §3
[24] = molecular target: Estrogen receptor (Mus musculus) (UniProt O08537+P19785); test: Relative binding affinity (RBA) against murine cytoplasmic estrogen receptor incubated at 0-4 degree Celsius for 18 hours; type: protein assay
Procedure, shortened: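 Competitive binding on murine uterine cytoplasmic extract with 20 nM [3H]estradiol and competitor steroids at 2 nM–20 μM, incubated 18 h at 0–4 °C. RBA = 100 × ratio of […] concentration giving 50% competition for specific binding. Mean of three experiments with SD.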

Rattus norvegicus [25] = test: Biodistribution in kidney of immature female rat after 3 hour administration of 3 micro Ci (111 kBq) in the absence of 60 microg estradiol; type: ADME, organism-based; conditions: in vivo; procedure, shortened: as §2
Rattus norvegicus [26] = test: Biodistribution in liver of immature female rat after 3 hour administration of 3 micro Ci (111 kBq) in the absence of 60 microg estradiol; type: ADME, organism-based; conditions: in vivo; procedure, shortened: as §2
Rattus norvegicus [27] = test: Biodistribution in fat of immature female rat after 12 hour administration of 3 micro Ci (111 kBq) in the absence of 60 microg estradiol; type: ADME, organism-based, Adipose tissue; conditions: in vivo; procedure, shortened: as §2
Rattus norvegicus [28] = test: Biodistribution in uterus of immature female rat after 12 hour administration of 3 micro Ci (111 kBq) in the absence of 60 microg estradiol; type: ADME, organism-based; conditions: in vivo; procedure, shortened: as §1
Rattus norvegicus [29] = test: Biodistribution in muscle of immature female rat after 1 hr administration of 3 micro Ci (111 kBq) in the absence of 60 microg estradiol; type: ADME, organism-based, Muscle tissue; conditions: in vivo; procedure, shortened: as §4
Rattus norvegicus [30] = test: Biodistribution in uterus / blood of immature female rat after 5 hour administration of 3 micro Ci (111 kBq) in the absence of 60 microg estradiol; type: ADME, organism-based; conditions: in vivo; procedure, shortened: as §3

Sequence of Estrogen receptor (Mus musculus) (O08537 whole entry, looked up): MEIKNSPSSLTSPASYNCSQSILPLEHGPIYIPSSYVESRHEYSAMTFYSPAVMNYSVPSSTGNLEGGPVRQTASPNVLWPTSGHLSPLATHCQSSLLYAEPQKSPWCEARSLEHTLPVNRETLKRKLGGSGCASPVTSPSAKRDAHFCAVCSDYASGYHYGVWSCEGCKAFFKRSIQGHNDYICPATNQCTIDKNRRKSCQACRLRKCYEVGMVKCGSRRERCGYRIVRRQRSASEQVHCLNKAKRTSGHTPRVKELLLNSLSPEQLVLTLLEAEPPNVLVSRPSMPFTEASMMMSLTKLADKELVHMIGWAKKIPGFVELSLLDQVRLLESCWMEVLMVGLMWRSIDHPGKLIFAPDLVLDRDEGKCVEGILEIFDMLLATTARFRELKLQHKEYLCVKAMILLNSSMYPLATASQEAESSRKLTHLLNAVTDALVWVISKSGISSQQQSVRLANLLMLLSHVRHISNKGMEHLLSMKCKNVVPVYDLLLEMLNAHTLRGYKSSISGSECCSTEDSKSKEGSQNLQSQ
Sequence of Estrogen receptor (Mus musculus) (P19785 whole entry, looked up): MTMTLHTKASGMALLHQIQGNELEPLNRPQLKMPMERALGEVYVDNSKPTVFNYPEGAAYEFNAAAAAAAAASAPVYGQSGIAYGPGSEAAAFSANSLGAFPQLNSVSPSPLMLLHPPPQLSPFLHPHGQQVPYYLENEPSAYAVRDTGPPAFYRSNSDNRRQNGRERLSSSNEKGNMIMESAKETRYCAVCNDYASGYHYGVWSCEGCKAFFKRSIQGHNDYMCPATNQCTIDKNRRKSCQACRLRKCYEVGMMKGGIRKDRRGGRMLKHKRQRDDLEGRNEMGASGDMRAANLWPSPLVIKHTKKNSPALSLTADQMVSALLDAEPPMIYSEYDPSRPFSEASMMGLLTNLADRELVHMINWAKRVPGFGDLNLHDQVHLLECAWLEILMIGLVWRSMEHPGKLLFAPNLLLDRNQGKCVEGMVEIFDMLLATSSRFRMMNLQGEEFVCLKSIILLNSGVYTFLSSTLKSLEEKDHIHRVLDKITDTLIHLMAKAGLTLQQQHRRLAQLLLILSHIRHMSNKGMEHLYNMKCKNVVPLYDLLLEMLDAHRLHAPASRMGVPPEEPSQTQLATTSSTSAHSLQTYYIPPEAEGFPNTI

For `C[C@@H]1Cc2cc(O)c(F)cc2[C@H]2CC[C@@]3(C)[C@@H](CC[C@@]3(O)/C=C/I)[C@H]12`, the ID/g (Rattus norvegicus [1]) was 0.39%, the ID/g (Rattus norvegicus [2]) was 1.36% and the ID/g (Rattus norvegicus [3]) was 0.63%. The ID/g (Rattus norvegicus [4]) was 1.03%, the ID/g (Rattus norvegicus [5]) was 1% and the ID/g (Rattus norvegicus [6]) was 0.17%. For the same compound, the ID/g (Rattus norvegicus [7]) was 0.26%, the “Uterus-to-blood radioactivity ratio (dimensionless)” value (Rattus norvegicus [8]) was 2.99% and the ID/g (Rattus norvegicus [9]) was 0.85%. It also gave an ID/g (Rattus norvegicus [10]) of 0.18%, an ID/g (Rattus norvegicus [11]) of 0.31% and an ID/g (Rattus norvegicus [12]) of 0.45%. The ID/g (Rattus norvegicus [13]) was 0.2%, the ID/g (Rattus norvegicus [14]) was 0.22% and the “uterus-to-nontarget tissue uptake ratio” value (Rattus norvegicus [15]) was 3.3%. The “uterus/blood %ID/g ratio” value (Rattus norvegicus [16]) was 1.34%, the ID/g (Rattus norvegicus [17]) was 0.53% and the ID/g (Rattus norvegicus [18]) was 0.29%. For the same compound, the ID/g (Rattus norvegicus [19]) was 1.5%, the “uterus to nontarget tissue ratio” value (Rattus norvegicus [20]) was 2.55% and the ID/g (Rattus norvegicus [21]) was 203%. For the same compound, the “uterus-to-blood ratio of %ID/g” value (Rattus norvegicus [22]) was 4.49%, the “uterus to blood %ID/g ratio (unitless)” value (Rattus norvegicus [23]) was 4.11% and the RBA [24] was 12.1. The ID/g (Rattus norvegicus [25]) was 0.29%, the ID/g (Rattus norvegicus [26]) was 1.53% and the ID/g (Rattus norvegicus [27]) was 0.92%. The ID/g (Rattus norvegicus [28]) was 0.35%, the ID/g (Rattus norvegicus [29]) was 0.61% and the “uterus to blood ratio” value (Rattus norvegicus [30]) was 3.69%.

Work on `C[C@]12CC[C@@H]3c4ccc(O)c(F)c4CC[C@H]3[C@@H]1CC[C@@]2(O)/C=C\I` yielded an ID/g (Rattus norvegicus [1]) of 0.86%, an ID/g (Rattus norvegicus [2]) of 1.96% and an ID/g (Rattus norvegicus [3]) of 10.22%. The ID/g (Rattus norvegicus [4]) was 10.44%, the ID/g (Rattus norvegicus [5]) was 1.78% and the ID/g (Rattus norvegicus [6]) was 0.47%. The ID/g (Rattus norvegicus [7]) was 0.58%, the “Uterus-to-blood radioactivity ratio (dimensionless)” value (Rattus norvegicus [8]) was 27.32% and the ID/g (Rattus norvegicus [9]) was 7.96%. It also gave an ID/g (Rattus norvegicus [10]) of 0.4%, an ID/g (Rattus norvegicus [11]) of 1.02% and an ID/g (Rattus norvegicus [12]) of 0.56%. For the same compound, the ID/g (Rattus norvegicus [13]) was 0.48%, the ID/g (Rattus norvegicus [14]) was 0.56% and the “uterus-to-nontarget tissue uptake ratio” value (Rattus norvegicus [15]) was 8.31%. For the same compound, the “uterus/blood %ID/g ratio” value (Rattus norvegicus [16]) was 1.65%, the ID/g (Rattus norvegicus [17]) was 1.14% and the ID/g (Rattus norvegicus [18]) was 0.55%. For the same compound, the ID/g (Rattus norvegicus [19]) was 4.3%, the “uterus to nontarget tissue ratio” value (Rattus norvegicus [20]) was 31.56% and the ID/g (Rattus norvegicus [21]) was 117%. For the same compound, the “uterus-to-blood ratio of %ID/g” value (Rattus norvegicus [22]) was 15.19%, the “uterus to blood %ID/g ratio (unitless)” value (Rattus norvegicus [23]) was 17.08% and the RBA [24] was 66.9. For the same compound, the ID/g (Rattus norvegicus [25]) was 0.82%, the ID/g (Rattus norvegicus [26]) was 1.95% and the ID/g (Rattus norvegicus [27]) was 0.75%. The ID/g (Rattus norvegicus [28]) was 6.02%, the ID/g (Rattus norvegicus [29]) was 1.26% and the “uterus to blood ratio” value (Rattus norvegicus [30]) was 22.6%.
